Screening results as filed in PubChem.
Compounds with a hit are over-represented: about 4.5% of the library has one in this group of screens.
CHO parental Ca: counter-screen for OX1R antagonists: effect in parental CHO cells; parental CHO-K1, ATP-induced calcium, Fluo-8 fluorescence; inhibition, % at 5.6 µM; actives 0.63% (n = 330,000); AID 463079;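 active means inhibition above that plate's mean sample inhibition plus 3 SD, cut at about 26% in these data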;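 further: 0% = ATP-challenged DMSO wells and 100% = DMSO wells without ATP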
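Material – parental CHO cells · Reagent – ATP stimulus · Compound – single nominal dose of 5.6 µM per compound · Detection – Fluo-8 fluorescence · Read-out basis – percent inhibition of calcium signal · Controls – ATP-challenged DMSO wells low, unchallenged DMSO wells high · Repeats – no replicates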
OX1R antag-1: OX1R (human) antagonism. O43613. AID 485270. OX1R-expressing cells, FRET antagonist read-out. actives 1.8% (n = 330,000). inhibition, % at 6.6 µM; in the data active means inhibition mostly above about 38%, no sharp cut-off; inactive means mostly below about 40%;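 further: 0% = agonist challenge alone and 100% = reference antagonist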
OX1R antag-2: blocks the human orexin 1 receptor | CHO/OX1R cells, Fluo-8 calcium fluorescence, orexin A | inhibition, % at 5 µM | O43613 | actives 0.43% (n = 330,000) | AID 434989;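 active means inhibition above its plate's threshold, mean inhibition of all tested compounds on the plate plus 3 SD, cut at about 37% in these data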;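 further: 0% = orexin A challenge wells and 100% = SB-334867-A antagonist wells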
GPR7 antagonist: blocks human GPR7 receptor signaling | AID 1861 | P48145 | GPR7-expressing cells, fluorescence antagonist assay | actives 1.1% (n = 290,000) | inhibition, % at 4.4 µM; in the data active means inhibition above about 16%, passing the limit was not always enough;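 further: cells stimulated with the agonist NPW; 0% = agonist with vehicle and 100% = vehicle without agonist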
Target sequence (P48145 whole entry, looked up): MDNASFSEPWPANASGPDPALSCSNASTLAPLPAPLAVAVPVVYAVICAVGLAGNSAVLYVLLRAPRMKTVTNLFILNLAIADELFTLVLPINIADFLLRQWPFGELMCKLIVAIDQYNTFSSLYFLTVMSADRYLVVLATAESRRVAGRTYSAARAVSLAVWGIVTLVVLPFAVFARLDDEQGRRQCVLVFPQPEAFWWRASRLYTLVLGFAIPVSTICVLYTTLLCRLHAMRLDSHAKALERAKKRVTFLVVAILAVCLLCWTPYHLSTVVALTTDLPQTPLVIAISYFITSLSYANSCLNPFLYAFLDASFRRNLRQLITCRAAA
TAAR1 agonist: human TAAR1 agonism; AID 624467; actives 0.99% (n = 360,000); activation, % at 3 µM; CHO RD-HGA16 TAAR1, Fluo-8 calcium fluorescence; vehicle wells 0%, saturating PEA agonist 100%;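 active means activation above the mean activation of all test compounds in the run plus 3 SD, cut at about 38% in these data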
Target sequence (Q96RJ0 whole entry, looked up): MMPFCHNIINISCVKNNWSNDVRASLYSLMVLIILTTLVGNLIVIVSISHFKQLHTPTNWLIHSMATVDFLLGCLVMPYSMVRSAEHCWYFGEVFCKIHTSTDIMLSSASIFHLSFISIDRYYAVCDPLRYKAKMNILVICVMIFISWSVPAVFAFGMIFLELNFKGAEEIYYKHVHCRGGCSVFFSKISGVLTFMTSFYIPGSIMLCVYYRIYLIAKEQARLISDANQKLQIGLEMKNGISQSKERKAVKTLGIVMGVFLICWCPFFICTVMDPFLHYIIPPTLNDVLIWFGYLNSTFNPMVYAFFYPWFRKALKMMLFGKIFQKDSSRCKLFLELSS
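test system = CHO RD-HGA16 cells carrying human TAAR1 plus Gα16 | schedule = 17-24 h seeding, 75 min 37 °C dye, 30 min RT | compound dosing = 3 µM single concentration | control set = DMSO and PEA EC100 | replicates = n 1 | signal = Fluo-8 fluorescence, 5 s baseline then 140 s kinetic read | measure = percent activation vs PEA EC100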
TAAR1 antagonist: human TAAR1 antagonism | Q96RJ0 | CHO RD-HGA16 TAAR1, Fluo-8 calcium fluorescence, antagonist | inhibition, % at 3 µM | actives 1.5% (n = 360,000) | AID 624466;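 active means inhibition above a per-plate cutoff, the mean inhibition of test compounds on that plate plus 3 SD, cut at about 49% in these data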;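 further: 0% = DMSO plus EC80 beta-PEA response and 100% = DMSO alone without agonist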
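Test system: RD-HGA16 CHO cells with stable hTAAR1 and Gα16 / Probe or stimulus: EC80 β-phenethylamine stimulus / Times: seeding 17-24 h prior, 75-min 37 °C, 30-min RT dye loading / Detection: Fluo-8 calcium-sensitive fluorescence / Read-out basis: % inhibition scaled between DMSO and EC80 PEA controls / Repeats: singlicate, one well per test compound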
OX1R Ca confirm: OX1R (human) antagonism, confirmed; actives 38% (n = 1,100); inhibition, % at 5 µM; AID 492963; CHO/OX1R cells, orexin A calcium Fluo-8 fluorescence; shares compounds with OX1R antag-2; in the data active means inhibition above about 29%;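 further: 0% = agonist challenge alone and 100% = reference antagonist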
CHO Ca counter: signal in parental CHO cells, OX1R antagonist counter-screen | AID 492965 | inhibition, % at 5.6 µM | parental CHO-K1, ATP-induced calcium, Fluo-8 fluorescence | actives 9.3% (n = 1,100) | shares compounds with OX1R antag-2;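 active means inhibition above a per-plate limit, the mean inhibition of that plate's test compounds plus 3 SD, cut at about 25% in these data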;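 further: 0% = ATP challenge with DMSO and 100% = DMSO without ATP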
OX1R HTRF conf: OX1R (human) antagonism, HTRF confirmed. shares compounds with OX1R antag-1. OX1R-expressing cells, HTRF antagonist assay. inhibition, % at 6.6 µM. actives 49% (n = 1,800). AID 492964; in the data active means inhibition above about 55%;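 further: CHO cells expressing OX1R stimulated with orexin A at about EC80; 0% = agonist challenge alone and 100% = reference antagonist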
CHO-K1 HTRF cnt: counter-screen for OX1R antagonists: effect in parental CHO-K1 cells. inhibition, % at 6.6 µM. shares compounds with OX1R antag-1. actives 48% (n = 1,800). HTRF counterscreen; in the data active means inhibition above about 17%;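 further: 0% = agonist challenge with vehicle and 100% = vehicle alone without agonist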
An asterisk follows results filed as active; x = no result given.

SMILES	CHO parental Ca	OX1R antag-1	OX1R antag-2	GPR7 antagonist	TAAR1 agonist	TAAR1 antagonist	OX1R Ca confirm	CHO Ca counter	OX1R HTRF conf	CHO-K1 HTRF cnt
Cc1ccc2c(c1)Cc1nc3ccccc3nc1-2	-12.7	86.6*	40.0	-2.7	4.5	9.1	33.1*	12.0	90.1*	7.8
COc1cc(OC)c(NC(=O)c2ccccc2F)cc1Cl	-6.9	89.0*	30.1	-0.8	2.8	2.6	35.0*	-9.2	81.9*	8.7
Cc1ccc(CNc2ccc([N+](=O)[O-])cc2C(N)=O)cc1	-16.9	21.0	2.3	x	6.4	6.9	x	x	x	x
COc1ccc(-c2csc(NC(=O)CS(=O)(=O)c3ccc(F)cc3)n2)cc1OC	14.1	75.8*	27.8	x	13.6	14.7	14.9	-2.1	25.4	4.5
CNC(=O)C1CN(C(=O)c2cccc(S(=O)(=O)N3c4ccccc4CC3C)c2)c2ccccc2O1 (stereo unspecified)	-12.5	40.1*	36.4	x	0.5	2.9	19.9	-8.5	59.0*	-5.0
CN(C)/C=C/C1=C([N+](=O)[O-])C(c2cccc([N+](=O)[O-])c2)NC(=O)N1 (stereo unspecified)	-7.8	87.8*	36.3	-7.9	-0.9	-10.8	-0.1	0.9	37.4	28.6*
C[C@H](CO)N1C[C@H](C)[C@@H](CN(C)C(=O)Nc2cccc(F)c2)OCc2cn(nn2)CCCC1=O	x	x	x	x	1.6	-7.2	x	x	x	x
O=C(Nc1ccccc1Cl)Nc1ccccc1Cl	-8.8	14.0	-29.1	-1.3	-2.7	-44.8	x	x	x	x
COc1ccc(S(=O)(=O)N2CCCC2C(=O)Nc2nc3c(s2)CCCC3)cc1 (stereo unspecified)	-35.6	94.7*	44.7*	-11.0	1.1	1.0	44.0*	-4.6	87.5*	2.4
N#Cc1ccc(S(=O)(=O)N2CCCc3nc(-c4ccccc4)ccc32)cc1	x	x	x	x	0.2	-0.9	x	x	x	x
O=C(Cc1cccc(NC(=O)C2CCCN(C(=O)CCc3ccccc3)C2)c1)Nc1cccc(C(=O)N2CCCC2)c1 (stereo unspecified)	-15.3	26.2	-0.5	x	-1.2	10.4	x	x	x	x
O=C(NN=Cc1ccco1)C(=O)Nc1cccc(C(F)(F)F)c1	x	x	x	x	3.5	8.0	x	x	x	x
COc1cc(NC(=O)C(c2ccccc2)c2ccccc2)c(C(=O)O)cc1OC	-3.1	-1.0	-17.8	-9.1	-0.7	10.7	x	x	x	x
Cn1c(CNc2nc(-c3ccccc3)cs2)nnc1SCC(=O)N1CCc2ccccc21	-14.5	79.8*	46.8*	-6.3	3.5	0.3	22.1	-10.7	54.6	1.8
CN1C/C(=C/c2cccnc2)C(=O)/C(=C/c2cccnc2)C1	-6.1	18.4	-11.7	-2.9	0.8	-7.0	x	x	x	x
O=[N+]([O-])c1ccc(-c2cnc(SC(c3ccccc3)c3ccccc3)[nH]2)cc1	16.6	54.4*	36.9	17.9	0.0	38.3	18.2	12.2	68.0*	12.0
CN1CCCCC(NC(=O)c2c(F)cccc2F)C1=O (stereo unspecified)	x	x	x	x	2.1	-5.1	x	x	x	x
O=C(O)[C@@H]1CCCN(S(=O)(=O)c2cccc3cccnc23)C1	-5.4	12.0	-6.6	x	4.3	21.0	x	x	x	x
Cc1cc(C)c(OCC(=O)N2CC=C(c3ccccc3)CC2)c(C)c1	0.0	19.0	-7.8	13.3	-0.7	-20.1	x	x	x	x
Cc1ccc(N(CC(=O)NCCc2ccccc2)S(=O)(=O)c2c(C)noc2C)cc1	-26.2	84.9*	70.2*	0.5	8.5	11.3	43.6*	-30.7	82.2*	-23.2
COc1ccccc1Nc1nc(N)nc(-c2cc3ccccc3o2)n1	-12.1	77.2*	38.2	-1.5	16.9	8.8	31.1*	-10.8	64.9*	0.7
COc1ccc(-c2nc3ccccc3s2)cc1O	-5.0	112.3*	85.5*	-5.8	6.8	3.0	37.4*	-2.2	97.8*	-5.3
CCC(=O)c1ccc(OCC(=O)Nc2ccccc2N2CCCCC2)cc1	5.9	5.8	-5.3	-5.8	2.2	-10.7	x	x	x	x
O=C(CSc1ccc(Br)c2cccc(Cl)c12)Nc1ccc(S(=O)(=O)Nc2nccs2)cc1	0.8	96.5*	79.6*	-19.3	1.4	-16.0	73.6*	-3.1	89.8*	8.7
Cc1occc1-c1nnc(SCC(=O)NCCc2ccccc2)n1C(C)c1ccccc1 (stereo unspecified)	-31.0	83.3*	63.7*	-1.3	6.3	8.3	29.6*	-7.9	77.1*	-4.4
SMILES	CHO parental Ca	OX1R antag-1	OX1R antag-2	GPR7 antagonist	TAAR1 agonist	TAAR1 antagonist	OX1R Ca confirm	CHO Ca counter	OX1R HTRF conf	CHO-K1 HTRF cnt
Cc1c(C(=O)OCC(=O)NCCN2C(=O)CSC2=O)oc2c1ccc1ccccc12	-4.7	76.7*	22.4	-0.4	3.6	13.3	32.9*	-7.8	87.7*	10.7
CC(C)CC(CO)N1CCN(C(=O)c2cccc(Cl)c2)CCC1=O (stereo unspecified)	-12.4	6.5	2.5	x	5.7	-0.5	x	x	x	x
COc1ccc2cc(C(c3nnnn3C(C)(C)C)N3CCc4ccccc4C3)c(=O)[nH]c2c1 (stereo unspecified)	-5.7	19.8	-20.3	-12.9	x	x	x	x	x	x
Cc1ccc2nc(-c3ccc(NC(=S)NC(=O)C(C)C)cc3)sc2c1	7.0	13.8	-8.8	-1.2	3.5	-1.7	x	x	x	x
COc1cccc(/C=C2/Oc3ccccc3N(CC(=O)NCC3CCCO3)C2=O)c1 (stereo unspecified)	-13.3	109.4*	75.2*	-13.6	x	x	94.4*	-12.2	93.8*	13.2
COC(=O)C[C@@H]1CC[C@@H](NS(=O)(=O)c2ccc(OC)cc2)[C@@H](CO)O1	x	x	x	x	3.7	-15.7	x	x	x	x
O=C(Nc1ccc(F)c(F)c1)C1CCCN1S(=O)(=O)c1ccc(F)cc1 (stereo unspecified)	8.8	74.4*	37.4*	2.3	1.3	13.7	42.1*	-15.4	70.4*	0.0
O=C(N/N=C/C(Br)=C/c1ccccc1)c1cc(-c2ccco2)[nH]n1	-11.7	73.2*	26.4	0.6	12.0	30.6	49.8*	7.1	86.9*	9.0
Cc1nnc(-n2cccc2)s1	x	x	x	x	0.6	2.5	x	x	x	x
COc1cccc(C(=O)N2CCN(C(=O)c3ccc(-c4ccccc4)cc3)CC2)c1OC	-5.0	2.0	-37.0	-0.6	3.4	-22.1	x	x	x	x
CCN(CC)c1ccc(/C=N\NC(N)=O)cc1	9.4	17.3	31.9	-11.4	0.7	1.5	0.6	2.2	x	x
C[C@@H]1ON(C)[C@H]2C[C@H]3c4[nH]c5c(-c6ccccc6)cccc5c4CCN3C(=O)[C@@H]12	x	x	x	x	7.1	28.3	x	x	x	x
